Measured values reported in ChEMBL document CHEMBL1649344, “Abyssomicin I, a modified polycyclic polyketide from Streptomyces sp. CHI39” (2010).
≈ marks a conversion by molar mass, not a printed value. Calls of active or inactive are those of the source. The rule behind the calls is not given here.

Assays:
Candida albicans = assay: Antimicrobial activity against Candida albicans IFO1594 at 100 uM after 20 hrs; assay type: functional, organism-based
How it was run: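 C. albicans is cultured in yeast nitrogen base with 2% glucose for 20 h at 30 °C, harvested, and suspended in saline at 1 × 10^5 cells/mL. The suspension is combined in wells with the same medium and sample in DMSO. After 20 h at 30 °C, absorbance at 650 nm gives growth.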

Micrococcus luteus [1] = assay: Antimicrobial activity against Micrococcus luteus ATCC 9343 at 100 uM after 20 hrs; assay type: functional, organism-based
How it was run: (§1)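 Broth microdilution in Mueller Hinton broth. Test bacteria are pre-grown 20 h at 30 °C on a reciprocal shaker, pelleted, and resuspended in saline at 1 × 10^5 cells/mL. Each well holds medium, cell suspension (1:10 of the well volume) and sample in DMSO. Plates are incubated 20 h at 30 °C, then growth is read as absorbance at 650 nm.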

Bacillus subtilis [2] = assay: Antimicrobial activity against Bacillus subtilis PCI219 at 100 uM after 20 hrs; assay type: functional, organism-based; how it was run: as §1
Staphylococcus aureus [3] = assay: Antimicrobial activity against Staphylococcus aureus IFO12732 at 100 uM after 20 hrs; assay type: functional, organism-based; how it was run: as §1
Escherichia coli = assay: Antimicrobial activity against Escherichia coli NIH-JC2 at 100 uM after 20 hrs; assay type: functional, organism-based
How it was run: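 E. coli is grown in Mueller Hinton broth for 20 h at 30 °C with shaking, spun down, and brought to 1 × 10^5 cells/mL in saline. This suspension is mixed in wells with medium and DMSO sample solution. The plate is incubated 20 h at 37 °C and growth is read at 650 nm.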

Staphylococcus aureus [4] = assay: Antimicrobial activity against Staphylococcus aureus IFO12732 after 20 hrs; assay type: functional; conditions: IFO12732, 20 h; how it was run: as §1
Micrococcus luteus [5] = assay: Antimicrobial activity against Micrococcus luteus ATCC 9343 after 20 hrs; assay type: functional; conditions: ATCC 9343, 20 h; how it was run: as §1
Bacillus subtilis [6] = assay: Antimicrobial activity against Bacillus subtilis PCI219 after 20 hrs; assay type: functional; conditions: PCI219, 20 h; how it was run: as §1

MIC (Staphylococcus aureus [4]) [mg/L] | MIC (Micrococcus luteus [5]) [mg/L] | MIC (Bacillus subtilis [6]) [mg/L] | SMILES | Activity (Candida albicans) | Activity (Micrococcus luteus [1]) | Activity (Bacillus subtilis [2]) | Activity (Staphylococcus aureus [3]) | Activity (Escherichia coli)
 |  |  | C[C@@H]1CCC(=O)C2=C3O[C@@]4(C)[C@H](C)C[C@@]3(OC2=O)[C@H](/C=C/[C@H]1O)[C@H]4O | inactive | inactive | inactive | inactive | inactive
29 (≈ 83.7 µM) | 29 (≈ 83.7 µM) | 29 (≈ 83.7 µM) | C[C@@H]1CCC(=O)C2=C3O[C@@]4(C)[C@H](C)C[C@@]3(OC2=O)[C@H](/C=C/C1=O)[C@H]4O | inactive |  |  |  | inactive
